# Measurements published in ChEMBL document CHEMBL1255293, “In vitro susceptibility of various genotypic strains of Toxoplasma gondii to pyrimethamine, sulfadiazine, and atovaquone” (Antimicrob Agents Chemother, 2008).
# How the values were obtained:
# Assay type in all cases: functional, organism-based
# Toxoplasma gondii [1] = assay: Antimicrobial activity against Toxoplasma gondii isolate RMS-1995-ABE harboring DHPS Ex5, A587V mutant gene infected in human MRC-5 cells after 72 hrs by ELISA; details: MRC5, 72 h
# Method in brief: (§1)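 Tachyzoites freshly harvested from THP-1 cultures inoculated at 0.4 to 1 tachyzoite/10 cells, adjusted per strain, onto confluent MRC-5 fibroblasts. Drugs were stocked at 1 mg/ml in 50% methanol-50% acetone, diluted in RPMI, and added 3 h post-inoculation in four to eight replicate wells. Incubation was 72 h, then methanol fixation. Read-out was ELISA with rabbit anti-Toxoplasma serum and peroxidase anti-rabbit conjugate, TMB substrate, OD 405 nm. IC50 came from linear regression of OD versus log concentration; experiments were run in duplicate.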
# Toxoplasma gondii [2] = assay: Antimicrobial activity against Toxoplasma gondii ENT harboring DHPS Ex2, E474D/Ex3, 156 sil Leu/Ex4, R560K/Ex5, 580 sil Gly/A597E/627 sil Glu mutant gene and DHFR Ex3, 156 sil Leu mutant gene infected in human MRC-5 cells after 72 hrs by ELISA; details: MRC5, 72 h; method in brief: as §1
# Toxoplasma gondii [3] = assay: Antimicrobial activity against Toxoplasma gondii isolate TOU-1998-TRI infected in human MRC-5 cells after 72 hrs by ELISA; details: MRC5, 72 h
# Method in brief: (§2)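 Confluent MRC-5 fibroblasts (3.5 x 10^4 to 4 x 10^4 cells/well) inoculated with tachyzoites freshly harvested from THP-1 cultures, 0.4 to 1 tachyzoite/10 cells adjusted per strain for nonconfluent foci at 72 h. Drugs (stock 1 mg/ml in 50% methanol-50% acetone, diluted in RPMI) added 3 h post-inoculation, four to eight replicate wells per dilution. Cultures incubated 72 h.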
# Toxoplasma gondii [4] = assay: Antimicrobial activity against Toxoplasma gondii RH harboring DHPS Ex2, E474D/Ex4, R560K/Ex5, 580 sil Gly; A597E/627 sil Glu mutant gene and DHFR Ex3, 156 sil Leu mutant gene infected in human MRC-5 cells after 72 hrs by ELISA; details: MRC5, 72 h; method in brief: as §1
# Toxoplasma gondii [5] = assay: Antimicrobial activity against Toxoplasma gondii isolate TRS-2004-REV infected in human MRC-5 cells after 72 hrs by ELISA; details: MRC5, 72 h; method in brief: as §2
# Toxoplasma gondii [6] = assay: Antimicrobial activity against Toxoplasma gondii isolate GRE-1995-MAE infected in human MRC-5 cells after 72 hrs by ELISA; details: MRC5, 72 h; method in brief: as §2
# Toxoplasma gondii [7] = assay: Antimicrobial activity against Toxoplasma gondii ME49 infected in human MRC-5 cells infected in human MRC-5 cells after 72 hrs by ELISA; details: ME49, MRC5, 72 h; method in brief: as §2
# Toxoplasma gondii [8] = assay: Antimicrobial activity against Toxoplasma gondii B1 harboring DHPS Ex2, E474D/Ex4, R560K/Ex5, 580 sil Gly/ A597E/627 sil Glu mutant gene and DHFR Ex3, 156 sil Leu mutant gene infected in human MRC-5 cells after 72 hrs by ELISA; details: B1, MRC5, 72 h; method in brief: as §1
# Toxoplasma gondii [9] = assay: Antimicrobial activity against Toxoplasma gondii isolate GUY-2003-MEL harboring DHPS Ex2, E474D/Ex4, R560K/Ex5, 580 sil Gly/ A597E/627 sil Glu mutant gene and DHFR Ex2, 145 sil Val mutant gene infected in human MRC-5 cells after 72 hrs by ELISA; details: MRC5, 72 h; method in brief: as §1
# Toxoplasma gondii [10] = assay: Antimicrobial activity against Toxoplasma gondii isolate RMS-1994-LEF harboring DHPS Ex2, E474D/Ex4, R560K/Ex5, 580 sil Gly; A597E/627 sil Glu mutant gene and DHFR Ex3, 204 sil Ala mutant gene infected in human MRC-5 cells after 72 hrs by ELISA; details: MRC5, 72 h; method in brief: as §1
# Toxoplasma gondii [11] = assay: Antimicrobial activity against Toxoplasma gondii isolate RMS-2001-MAU infected in human MRC-5 cells after 72 hrs by ELISA; details: MRC5, 72 h; method in brief: as §2
# Toxoplasma gondii [12] = assay: Antimicrobial activity against Toxoplasma gondii isolate RMS-2003-DJO infected in human MRC-5 cells after 72 hrs by ELISA; details: MRC5, 72 h; method in brief: as §2
# Toxoplasma gondii [13] = assay: Antimicrobial activity against Toxoplasma gondii isolate RMS-2005-HAG infected in human MRC-5 cells after 72 hrs by ELISA; details: MRC5, 72 h; method in brief: as §2
# Toxoplasma gondii [14] = assay: Antimicrobial activity against Toxoplasma gondii isolate GRE-1998-TRA infected in human MRC-5 cells after 72 hrs by ELISA; details: MRC5, 72 h; method in brief: as §2
# Toxoplasma gondii [15] = assay: Antimicrobial activity against Toxoplasma gondii isolate PSP-2005-MUP infected in human MRC-5 cells after 72 hrs by ELISA; details: MRC5, 72 h; method in brief: as §2
# Toxoplasma gondii [16] = assay: Antimicrobial activity against Toxoplasma gondii NED infected in human MRC-5 cells after 72 hrs by ELISA; details: MRC5, 72 h; method in brief: as §2
Structure (SMILES),IC50 (Toxoplasma gondii [1]) [µg/mL],IC50 (Toxoplasma gondii [2]) [µg/mL],IC50 (Toxoplasma gondii [3]) [µg/mL],IC50 (Toxoplasma gondii [4]) [µg/mL],IC50 (Toxoplasma gondii [5]) [µg/mL],IC50 (Toxoplasma gondii [6]) [µg/mL],IC50 (Toxoplasma gondii [7]) [µg/mL],IC50 (Toxoplasma gondii [8]) [µg/mL],IC50 (Toxoplasma gondii [9]) [µg/mL],IC50 (Toxoplasma gondii [10]) [µg/mL],IC50 (Toxoplasma gondii [11]) [µg/mL],IC50 (Toxoplasma gondii [12]) [µg/mL],IC50 (Toxoplasma gondii [13]) [µg/mL],IC50 (Toxoplasma gondii [14]) [µg/mL],IC50 (Toxoplasma gondii [15]) [µg/mL],IC50 (Toxoplasma gondii [16]) [µg/mL]
O=C1C(O)=C([C@H]2CC[C@H](c3ccc(Cl)cc3)CC2)C(=O)c2ccccc21 [ATOVAQUONE],0.11,0.07,0.07,0.05,0.07,0.03,0.05,0.1,0.04,0.04,0.06,0.08,0.04,0.05,0.06,0.03
CCc1nc(N)nc(N)c1-c1ccc(Cl)cc1 [PYRIMETHAMINE],0.17,0.34,0.15,0.1,0.18,0.11,0.09,0.35,0.25,0.07,0.12,0.09,0.11,0.39,0.14,0.19
Nc1ccc(S(=O)(=O)Nc2ncccn2)cc1 [SULFADIAZINE],> 50,4.28,2.95,6.52,6.26,14.9,6.55,> 50,5.35,9.65,> 50,4.9,6.7,16.8,18.8,9.25
